Data taken from ChEMBL document CHEMBL4000255, “Discovery and Assessment of Atropisomers of (±)-Lesinurad” (ACS Med Chem Lett, 2017).
Where “and” joins values, the source holds several entries; their conditions need not be identical. Identical values can stand only once.

Key:
[1] = molecular target: T1, Cytochrome P450 2C9 (Homo sapiens, UniProt P11712); test: Drug metabolism in human liver microsomes assessed as CYP2C9-mediated metabolism by measuring compound intrinsic clearance at 10 pmol/ml preincubated for 10 mins followed by NADPH addition measured after 10 mins by LC-MS/MS analysis; assay type: ADME
[2] = molecular target: T2, CYP2C9 (Homo sapiens, UniProt P11712); test: Drug metabolism in human liver microsomes assessed as CYP2C9-mediated metabolism by measuring compound half life at 10 pmol/ml preincubated for 10 mins followed by NADPH addition measured after 10 mins by LC-MS/MS analysis; assay type: ADME
[3] = molecular target: T2, CYP2C9; test: Drug metabolism in human liver microsomes assessed as CYP2C9-mediated metabolism by measuring parent compound remaining at 10 pmol/ml after 60 mins in absence of NADPH by LC-MS/MS analysis; assay type: ADME; conditions: read-out: Stability
[4] = molecular target: T2, CYP2C9; test: Drug metabolism in human liver microsomes assessed as CYP2C9-mediated metabolism by measuring parent compound remaining at 10 pmol/ml after 60 mins in presence of NADPH by LC-MS/MS analysis; assay type: ADME; conditions: read-out: Stability
[5] = Drug metabolism in cynomolgus monkey assessed as (+)-Lesinurad level in urine at 2 mg/kg, iv administered as single bolus dose measured at 24 hrs post dose by LC-MS/MS analysis; assay type: ADME, organism-based, Macaca fascicularis; conditions: in vivo, read-out: Drug metabolism
In short: (§1)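 Male cynomolgus monkeys received a single 2 mg/kg IV or 10 mg/kg PO dose. Plasma and urine were collected over time periods, and the two atropisomers were quantified separately. Urine values are the mean concentration over 0-24 h. Data are mean±SD, n=3.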

[6] = molecular target: T1, Cytochrome P450 2C9; test: Drug metabolism in human liver microsomes assessed as CYP2C9-mediated metabolism by measuring compound intrinsic clearance at 250 pmol/ml preincubated for 10 mins followed by NADPH addition measured after 10 mins by LC-MS/MS analysis; assay type: ADME
[7] = Apparent plasma clearance in cynomolgus monkey at 2 mg/kg, iv administered as single bolus dose by LC-MS/MS analysis; assay type: ADME, organism-based, Macaca fascicularis; conditions: read-out: CL(app); in short: as §1
[8] = Apparent permeability from basolateral to apical side in MDCK cells expressing MDR1; assay type: ADME, cell-based, Canis lupus familiaris; conditions: dog
[9] = Drug recovery in cynomolgus monkey urine at 10 mg/kg, po administered as single dose via gavage measured at 24 hrs post dose by LC-MS/MS analysis; assay type: ADME, organism-based, Macaca fascicularis; conditions: read-out: Drug recovery; in short: as §1
[10] = Apparent permeability from apical to basolateral side in MDCK cells expressing MDR1; assay type: ADME, cell-based, Canis lupus familiaris; conditions: dog
[11] = Stability of the compound in solid state assessed as compound purity after 80 days; assay type: physicochemical; conditions: 1920 h
[12] = test system: Plasma; test: Stability in human plasma at 37 degC up to 2 hrs; assay type: ADME, cell-free
[13] = molecular target: T1, Cytochrome P450 2C9; test: Drug metabolism in human liver microsomes assessed as CYP2C9-mediated mono-oxidative metabolite formation at 250 pmol/ml preincubated for 10 mins followed by NADPH addition measured after 10 mins by LC-MS/MS analysis; assay type: ADME; conditions: 0.25 µM
[14] = test system: Cynomolgus monkey; test: (§2) AUC (0 to infinity) in cynomolgus monkey at 2 mg/kg, iv administered as single bolus dose by LC-MS/MS analysis; assay type: ADME, organism-based, Macaca fascicularis; parameters: dose 2 mg/kg, time infinity, route intravenous; conditions: in vivo
[15] = as §2; assay type: ADME, organism-based, Macaca fascicularis; parameters: dose 2 mg/kg, time infinity, route intravenous; conditions: in vivo
[16] = Drug level in cynomolgus monkey urine at 2 mg/kg, iv administered as single bolus dose measured at 24 hrs post dose by LC-MS/MS analysis; assay type: ADME, organism-based, Macaca fascicularis; conditions: read-out: Drug uptake; in short: as §1
[17] = Drug level in cynomolgus monkey urine at 10 mg/kg, po administered as single dose via gavage measured at 24 hrs post dose by LC-MS/MS analysis; assay type: ADME, organism-based, Macaca fascicularis; conditions: in vivo, read-out: Drug uptake; in short: as §1
[18] = test system: Plasma; test: Drug metabolism in Sprague-Dawley rat plasma assessed as (+)-Lesinurad formation at 10 mg/kg, po administered as single dose via gavage by LC-MS/MS analysis; assay type: ADME, organism-based; conditions: in vivo
[19] = Stability of the compound in ethanol at 37 degC for 4 days; assay type: physicochemical; conditions: 96 h
[20] = Stability of the compound in solid state assessed as racemization after 80 days; assay type: physicochemical; conditions: 1920 h
[21] = Drug recovery in cynomolgus monkey urine at 2 mg/kg, iv administered as single bolus dose measured at 24 hrs post dose by LC-MS/MS analysis; assay type: ADME, organism-based, Macaca fascicularis; conditions: read-out: Drug recovery; in short: as §1
[22] = Drug metabolism in cynomolgus monkey assessed as (-)-Lesinurad level in urine at 2 mg/kg, iv administered as single bolus dose measured at 24 hrs post dose by LC-MS/MS analysis; assay type: ADME, organism-based, Macaca fascicularis; conditions: in vivo; in short: as §1
[23] = Stability of the compound in DMSO at 80 degC for 4 days; assay type: physicochemical; conditions: 96 h
[24] = test system: Plasma; test: Drug metabolism in Sprague-Dawley rat plasma assessed as (+)-Lesinurad formation at 2 mg/kg, iv administered as single bolus dose by LC-MS/MS analysis; assay type: ADME, organism-based; conditions: in vivo
[25] = test system: Plasma; test: Stability in Sprague-Dawley rat plasma at 37 degC up to 2 hrs; assay type: ADME, cell-free
[26] = Drug metabolism in cynomolgus monkey assessed as (-)-Lesinurad level in urine at 10 mg/kg, po administered as single dose via gavage measured at 24 hrs post dose by LC-MS/MS analysis; assay type: ADME, organism-based, Macaca fascicularis; conditions: in vivo, read-out: Drug metabolism; in short: as §1
[27] = molecular target: T2, CYP2C9; test: (§3) Drug metabolism in human liver microsomes assessed as CYP2C9-mediated metabolism by measuring parent compound remaining at 250 pmol/ml after 60 mins in absence of NADPH by LC-MS/MS analysis; assay type: ADME; conditions: liver microsomes, read-out: Stability
[28] = molecular target: T1, Cytochrome P450 2C9; test: as §3; assay type: ADME; conditions: microsomes, 1 h
[29] = molecular target: T2, CYP2C9; test: (§4) Drug metabolism in human liver microsomes assessed as CYP2C9-mediated metabolism by measuring compound half life at 250 pmol/ml preincubated for 10 mins followed by NADPH addition measured after 10 mins by LC-MS/MS analysis; assay type: ADME; conditions: liver microsomes
[30] = molecular target: T1, Cytochrome P450 2C9; test: as §4; assay type: ADME; conditions: microsomes, 10 min
[31] = molecular target: T3, Cytochrome P450 1A2 (Homo sapiens, UniProt P05177); test: Inhibition of CYP1A2 (unknown origin); assay type: ADME
T3 sequence (P05177 whole entry): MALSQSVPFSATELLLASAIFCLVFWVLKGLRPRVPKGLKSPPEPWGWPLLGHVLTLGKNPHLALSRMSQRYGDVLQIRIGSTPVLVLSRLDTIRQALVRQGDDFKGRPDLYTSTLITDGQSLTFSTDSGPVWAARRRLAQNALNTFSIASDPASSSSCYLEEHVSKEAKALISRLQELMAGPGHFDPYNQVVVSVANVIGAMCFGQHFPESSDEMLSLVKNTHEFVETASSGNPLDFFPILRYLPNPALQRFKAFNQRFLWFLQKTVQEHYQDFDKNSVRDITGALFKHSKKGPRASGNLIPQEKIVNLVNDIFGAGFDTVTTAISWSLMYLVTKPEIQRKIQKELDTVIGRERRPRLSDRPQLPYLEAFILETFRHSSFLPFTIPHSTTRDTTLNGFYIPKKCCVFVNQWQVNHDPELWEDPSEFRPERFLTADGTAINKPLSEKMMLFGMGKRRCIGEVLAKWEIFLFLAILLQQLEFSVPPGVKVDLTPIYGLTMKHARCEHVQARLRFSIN

[32] = test system: Plasma; test: Drug metabolism in Sprague-Dawley rat plasma assessed as (-)-Lesinurad formation at 10 mg/kg, po administered as single dose via gavage by LC-MS/MS analysis; assay type: ADME, organism-based; conditions: in vivo
[33] = molecular target: T2, CYP2C9; test: (§5) Drug metabolism in human liver microsomes assessed as CYP2C9-mediated metabolism by measuring parent compound remaining at 250 pmol/ml after 60 mins in presence of NADPH by LC-MS/MS analysis; assay type: ADME; conditions: liver microsomes, read-out: Stability
[34] = molecular target: T1, Cytochrome P450 2C9; test: as §5; assay type: ADME; conditions: microsomes, 1 h
[35] = Drug metabolism in cynomolgus monkey assessed as (+)-Lesinurad level in urine at 10 mg/kg, po administered as single dose via gavage measured at 24 hrs post dose by LC-MS/MS analysis; assay type: ADME, organism-based, Macaca fascicularis; conditions: in vivo, read-out: Drug metabolism; in short: as §1
[36] = molecular target: Cytochrome P450 2C19 (Homo sapiens, UniProt P33261); test: Inhibition of CYP2C19 (unknown origin); assay type: ADME
[37] = molecular target: T1, Cytochrome P450 2C9; test: Inhibition of CYP2C9 (unknown origin); assay type: ADME
[38] = molecular target: Cytochrome P450 3A4 (Homo sapiens, UniProt P08684); test: Inhibition of CYP3A4 (unknown origin); assay type: ADME
[39] = test system: Cynomolgus monkey; test: AUC (0 to infinity) in cynomolgus monkey at 10 mg/kg, po administered as single dose via gavage by LC-MS/MS analysis; assay type: ADME, organism-based, Macaca fascicularis; parameters: dose 10 mg/kg, route oral, time infinity; conditions: in vivo
[40] = molecular target: Cytochrome P450 2D6 (Homo sapiens, UniProt P10635); test: Inhibition of CYP2D6 (unknown origin); assay type: ADME
[41] = molecular target: Voltage-gated inwardly rectifying potassium channel KCNH2 (Homo sapiens, UniProt Q12809); test: Inhibition of human ERG
[42] = test system: Plasma; test: Drug metabolism in Sprague-Dawley rat plasma assessed as (-)-Lesinurad formation at 2 mg/kg, iv administered as single bolus dose by LC-MS/MS analysis; assay type: ADME, organism-based; conditions: in vivo

Cytochrome P450 2D6, sequence (P10635 whole entry): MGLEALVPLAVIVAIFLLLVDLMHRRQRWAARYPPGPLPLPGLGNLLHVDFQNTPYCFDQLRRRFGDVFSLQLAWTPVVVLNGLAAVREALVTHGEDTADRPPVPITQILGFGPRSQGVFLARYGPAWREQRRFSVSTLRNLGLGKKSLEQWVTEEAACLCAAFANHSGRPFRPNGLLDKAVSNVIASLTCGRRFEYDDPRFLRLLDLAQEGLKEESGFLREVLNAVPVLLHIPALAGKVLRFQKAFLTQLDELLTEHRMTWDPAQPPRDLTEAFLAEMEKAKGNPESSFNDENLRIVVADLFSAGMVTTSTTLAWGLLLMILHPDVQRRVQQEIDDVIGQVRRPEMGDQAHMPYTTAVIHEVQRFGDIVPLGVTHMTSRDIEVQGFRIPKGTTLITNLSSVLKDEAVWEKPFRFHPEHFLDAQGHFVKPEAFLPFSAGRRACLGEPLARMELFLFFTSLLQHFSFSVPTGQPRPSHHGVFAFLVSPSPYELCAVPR
Voltage-gated inwardly rectifying potassium channel KCNH2, sequence (Q12809 whole entry): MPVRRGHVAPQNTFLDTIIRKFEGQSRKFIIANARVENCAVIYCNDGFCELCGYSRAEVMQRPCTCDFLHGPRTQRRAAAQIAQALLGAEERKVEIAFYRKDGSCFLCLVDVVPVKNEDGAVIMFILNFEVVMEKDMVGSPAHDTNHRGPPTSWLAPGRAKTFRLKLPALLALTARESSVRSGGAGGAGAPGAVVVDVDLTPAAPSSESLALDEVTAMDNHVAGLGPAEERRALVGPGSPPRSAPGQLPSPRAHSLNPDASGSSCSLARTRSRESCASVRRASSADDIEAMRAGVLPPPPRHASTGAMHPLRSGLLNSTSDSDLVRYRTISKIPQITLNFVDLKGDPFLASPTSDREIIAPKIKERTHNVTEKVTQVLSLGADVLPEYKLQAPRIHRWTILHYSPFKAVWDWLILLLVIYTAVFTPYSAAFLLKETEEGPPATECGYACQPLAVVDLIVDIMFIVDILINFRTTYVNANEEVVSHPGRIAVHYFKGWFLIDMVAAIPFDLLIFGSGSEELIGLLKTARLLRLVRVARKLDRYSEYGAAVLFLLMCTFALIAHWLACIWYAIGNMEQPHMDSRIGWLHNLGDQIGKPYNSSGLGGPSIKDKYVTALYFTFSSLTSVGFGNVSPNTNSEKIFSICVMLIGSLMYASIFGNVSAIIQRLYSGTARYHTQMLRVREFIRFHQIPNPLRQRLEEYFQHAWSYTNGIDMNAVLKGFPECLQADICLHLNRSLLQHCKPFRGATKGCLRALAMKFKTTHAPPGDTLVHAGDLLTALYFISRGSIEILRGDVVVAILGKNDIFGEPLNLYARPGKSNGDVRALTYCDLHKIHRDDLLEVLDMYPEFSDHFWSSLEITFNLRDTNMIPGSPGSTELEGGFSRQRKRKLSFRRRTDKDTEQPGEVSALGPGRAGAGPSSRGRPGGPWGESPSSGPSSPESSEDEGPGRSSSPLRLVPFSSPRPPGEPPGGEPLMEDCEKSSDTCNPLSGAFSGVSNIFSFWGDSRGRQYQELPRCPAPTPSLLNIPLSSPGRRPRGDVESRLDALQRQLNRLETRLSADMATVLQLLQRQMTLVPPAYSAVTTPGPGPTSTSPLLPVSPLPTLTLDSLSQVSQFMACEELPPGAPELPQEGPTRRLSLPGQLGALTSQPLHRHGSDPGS
Cytochrome P450 3A4, sequence (P08684 whole entry): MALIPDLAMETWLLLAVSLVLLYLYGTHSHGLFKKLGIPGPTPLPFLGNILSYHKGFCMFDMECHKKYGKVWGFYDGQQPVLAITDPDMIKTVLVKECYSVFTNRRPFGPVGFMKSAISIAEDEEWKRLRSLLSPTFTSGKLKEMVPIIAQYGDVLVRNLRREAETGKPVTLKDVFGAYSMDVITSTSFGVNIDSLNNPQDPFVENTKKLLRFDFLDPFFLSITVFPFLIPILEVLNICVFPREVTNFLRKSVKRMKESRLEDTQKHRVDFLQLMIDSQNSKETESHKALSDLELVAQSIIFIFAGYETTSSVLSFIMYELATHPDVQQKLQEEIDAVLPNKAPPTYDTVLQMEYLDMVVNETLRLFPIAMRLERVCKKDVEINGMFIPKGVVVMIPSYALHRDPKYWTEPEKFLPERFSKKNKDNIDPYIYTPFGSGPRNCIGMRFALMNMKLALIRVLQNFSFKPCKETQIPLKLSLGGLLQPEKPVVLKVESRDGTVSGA
T1 sequence (P11712 whole entry): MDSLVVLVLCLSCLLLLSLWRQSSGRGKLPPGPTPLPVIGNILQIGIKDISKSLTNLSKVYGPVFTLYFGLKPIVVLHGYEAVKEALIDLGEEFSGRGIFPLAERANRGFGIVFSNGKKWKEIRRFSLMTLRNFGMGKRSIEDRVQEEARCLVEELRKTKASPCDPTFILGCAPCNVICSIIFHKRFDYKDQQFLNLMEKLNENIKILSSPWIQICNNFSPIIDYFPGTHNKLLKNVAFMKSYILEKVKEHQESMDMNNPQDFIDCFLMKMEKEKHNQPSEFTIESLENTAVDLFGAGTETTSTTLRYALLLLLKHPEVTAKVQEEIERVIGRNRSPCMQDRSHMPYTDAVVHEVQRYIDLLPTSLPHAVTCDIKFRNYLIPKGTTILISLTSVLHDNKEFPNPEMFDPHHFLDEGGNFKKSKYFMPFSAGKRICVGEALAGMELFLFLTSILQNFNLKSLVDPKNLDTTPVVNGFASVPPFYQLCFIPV
T2 sequence (P11712 whole entry): as above
Cytochrome P450 2C19, sequence (P33261 whole entry): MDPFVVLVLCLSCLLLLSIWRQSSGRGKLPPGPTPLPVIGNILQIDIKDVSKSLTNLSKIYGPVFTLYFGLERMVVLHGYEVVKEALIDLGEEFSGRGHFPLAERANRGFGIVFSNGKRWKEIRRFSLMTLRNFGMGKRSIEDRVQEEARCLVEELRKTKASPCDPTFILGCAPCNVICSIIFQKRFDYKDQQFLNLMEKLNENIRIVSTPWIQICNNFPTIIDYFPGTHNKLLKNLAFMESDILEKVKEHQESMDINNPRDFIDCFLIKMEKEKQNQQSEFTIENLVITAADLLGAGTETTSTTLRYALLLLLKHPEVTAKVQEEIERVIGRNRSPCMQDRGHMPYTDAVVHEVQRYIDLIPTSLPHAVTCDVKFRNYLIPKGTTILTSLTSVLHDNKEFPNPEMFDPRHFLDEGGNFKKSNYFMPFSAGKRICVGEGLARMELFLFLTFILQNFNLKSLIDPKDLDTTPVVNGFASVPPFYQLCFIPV

O=C(O)Cc1ccccc1Nc1c(Cl)cccc1Cl [DICLOFENAC]
CLint [1]: 5.6 µL/min/pmol | half-life at 10 pmol/ml [2]: 0.205 h | remaining at 1 h, 10 pmol/ml [3]: 112% | remaining at 1 h, 10 pmol/ml [4]: 3.3%

O=C(O)CSc1nnc(Br)n1-c1ccc(C2CC2)c2ccccc12 [LESINURAD]
concentration [5]: 2.8 µM | CLH [6]: 0.04 µL/min/pmol and < 0.02 µL/min/pmol | clearance [7]: 3.3 mL/min/kg | Papp B→A ([8]; MDCK-MDR1): 1.98 ×10⁻⁶ cm/s | Papp ([8]; mdck): 1.84 ucm/s and 1.62 ucm/s | dose excreted at 24 h [9]: 20% | Papp A→B ([10]; MDCK-MDR1): 1.34 ×10⁻⁶ cm/s | Papp ([10]; mdck): 1.29 ucm/s and 1.26 ucm/s | Stability [11]: Stable | Stability [12]: Stable | Drug metabolism [13]: Metabolite_Detected | AUC [14]: 19.2 µM·h | AUC(0-inf) [15]: 26.7 µM·h | concentration ([16]; in vivo, 24 h): 15.7 µM | concentration at 24 h ([16]; urine): 16.3 µM | concentration [17]: 120 µM and 47.8 µM | Drug metabolism [18]: Metabolite_Notdetected | Stability [19]: Stable | Stability [20]: Stable | dose excreted at 24 h [21]: 20% | Drug metabolism [22]: 5.4 µM | Stability [23]: Stable | Drug metabolism [24]: Metabolite_Notdetected | Stability [25]: Stable | concentration [26]: 153 µM | remaining at 1 h, 250 pmol/ml [27]: 110% | Stability [28]: 108.9% | half-life at 250 pmol/ml [29]: 1.5 h | t1/2 [30]: > 2.42 h | IC50 [31]: 17.3 µM and 39.3 µM and 21.9 µM | Drug metabolism [32]: Metabolite_Notdetected | remaining at 1 h, 250 pmol/ml [33]: 61.8% | Stability [34]: 74.9% | concentration [35]: 38 µM | IC50 [36]: 61.7 µM and 10.6 µM and 10.8 µM | IC50 [37]: > 100 µM and 78.7 µM and 31.2 µM | IC50 [38]: 74.4 µM and 32.4 µM and 31 µM | AUC [39]: 83.9 µM·h and 37.3 µM·h | IC50 [40]: 32.6 µM and 92.1 µM and > 100 µM | IC50 [41]: > 30 µM | Drug metabolism [42]: Metabolite_Notdetected
